Most compounds without a hit are left out; they make up all but 2% or so of the library.
ZTA counter: ZTA (EBV) inhibition in EBNA-1 counter-screen. ZTA-DNA binding, fluorescence polarization. AID 2234. inhibition, % at 11 µM. 0.15% of 320,000 active. P03206; in the data active = inhibition above about 33%
Target sequence (P03206 whole entry, looked up): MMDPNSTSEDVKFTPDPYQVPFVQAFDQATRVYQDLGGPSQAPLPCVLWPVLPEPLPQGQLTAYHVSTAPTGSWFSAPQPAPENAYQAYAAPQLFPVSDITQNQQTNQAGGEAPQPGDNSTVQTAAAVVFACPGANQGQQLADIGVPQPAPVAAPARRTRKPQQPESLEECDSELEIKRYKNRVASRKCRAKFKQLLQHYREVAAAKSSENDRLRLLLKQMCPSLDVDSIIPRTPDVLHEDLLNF
DNA FID counter: counter-screen for HCV NS3 helicase inhibitors: DNA intercalator displacement | 0.17% of 290,000 active | inhibition, % at 7.9 µM | DNA fluorescent intercalator displacement, fluorescence; in the data active = inhibition above about 37%;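 note: higher means more ethidium bromide displaced from hairpin DNA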
GPR7 antagonist: antagonists of human GPR7 (neuropeptides B/W receptor 1); P48145; GPR7-expressing cells, fluorescence antagonist assay; inhibition, % at 4.4 µM; 1.1% of 290,000 active; in the data active = inhibition above about 16%, passing the limit was not always enough;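 note: cells stimulated with the agonist NPW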
Target sequence (P48145 whole entry, looked up): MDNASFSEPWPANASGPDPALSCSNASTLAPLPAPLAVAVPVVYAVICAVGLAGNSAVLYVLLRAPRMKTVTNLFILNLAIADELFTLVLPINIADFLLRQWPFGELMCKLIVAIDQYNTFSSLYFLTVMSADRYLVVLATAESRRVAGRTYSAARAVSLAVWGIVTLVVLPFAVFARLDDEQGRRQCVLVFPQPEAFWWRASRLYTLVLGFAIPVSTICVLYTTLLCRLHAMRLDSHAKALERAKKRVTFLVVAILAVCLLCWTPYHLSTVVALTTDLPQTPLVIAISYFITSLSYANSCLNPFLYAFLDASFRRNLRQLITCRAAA
EBNA-1 inhibitor: blocks EBNA-1 binding to DNA | EBNA-1 DNA binding, fluorescence polarization | inhibition, % at 14.8 µM | 0.34% of 300,000 active; in the data active = inhibition above about 28%
HCV NS3 hel inh: inhibitors of Hepatitis C virus NS3 helicase; AID 1800; inhibition, % at 10.9 µM; NS3 helicase DNA unwinding, Cy5 molecular beacon fluorescence; 0.56% of 290,000 active;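 active = inhibition above the mean of all tested compounds plus 3 SD, set per campaign, cut at about 35% in these data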
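System: Hepatitis C virus NS3 helicase domain fragment enzyme | Reagent: Annealed dual-labelled DNA beacon duplex, ATP-started | Compound dosing: 10.9 µM single point, 0.8% DMSO | Incubation: 1 h reaction at 25 °C, ATP-initiated | Technique: Cy5 fluorescence | Evaluation: Percent inhibition from t60/t0 fluorescence ratio | Benchmarks: Low DMSO, high thioflavine S at 110 µM | Replication: Singlicate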
EBNA-1 inh conf: EBNA-1 (EBV) inhibition, confirmation; Recombinant EBNA-1 DBD, Cy5-DNA fluorescence polarization; 35% of 830 active; shares compounds with EBNA-1 inhibitor; AID 2292; inhibition, % at 14.8 µM;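 active = mean inhibition across replicates above a set limit taken from the earlier primary screen, cut at about 28% in these data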
ZTA counter trip: ZTA (EBV) inhibition, triplicate counter-screen. 830 tested, under 10 active. inhibition, % at 11.1 µM. shares compounds with EBNA-1 inhibitor. Zta-ZRE DNA binding, Cy5 fluorescence polarization;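 active = mean inhibition over triplicates above a set limit taken from the primary EBNA-1 screen, cut at about 37% in these data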;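 note: purified full length Zta protein with Cy5 labeled ZRE DNA probe; inhibitors lower polarization by freeing the labeled DNA probe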
Large screens that a line does not name were inactive (follow-up assays come after a bar, where shown).

COc1cc(-c2nc3n(n2)C(c2cccc(OC)c2OC)C2=C(CCCC2=O)N3)cc(OC)c1OC (stereo unspecified)	EBNA-1 inhibitor 84.5 | EBNA-1 inh conf 111.5 | ZTA counter trip inactive
Nc1c(C(=O)Nc2ccc3c(c2)OCCO3)nnn1Cc1cccc(Br)c1	EBNA-1 inhibitor 35.7 (no result: DNA FID counter, GPR7 antagonist, HCV NS3 hel inh) | EBNA-1 inh conf 29.8 | ZTA counter trip inactive
COc1ccccc1N1CC(C(=O)Nc2ccccc2N2CCCC2)CC1=O (stereo unspecified)	none (no result: DNA FID counter, GPR7 antagonist, HCV NS3 hel inh)
CCCCOc1ccc(C(=O)Nc2ccc(C)cc2[N+](=O)[O-])cc1	EBNA-1 inhibitor 34.1 | EBNA-1 inh conf inactive | ZTA counter trip inactive
CCOC(=O)c1c(-c2ccc(C)o2)csc1NC(=O)CN1CCCCC1	none
FC(F)(F)c1cccc(CNC2c3ccccc3-c3ccccc32)c1	none
COc1ccccc1NC(=O)c1ccc(S(=O)(=O)N(C)C)cc1	none
COc1ccc(-n2c(=S)[nH]c3cc(C(=O)NCc4ccc(F)cc4)ccc3c2=O)c(OC)c1	none
Cc1cc2cc(CNC(=O)c3ccc(S(=O)(=O)N4CCCC4)cc3)ccc2n1C	EBNA-1 inhibitor 33.1 | EBNA-1 inh conf inactive | ZTA counter trip inactive
N#Cc1c2ncn(CC(=O)c3ccc(Br)cc3)c(=O)c2c2n1CCC2	EBNA-1 inhibitor 28.8 | EBNA-1 inh conf 136.1 | ZTA counter trip inactive
CC(C)C(NC(=O)C(C)N1C(=O)c2ccccc2C1=O)c1ccccc1 (stereo unspecified)	none
Cc1ccc(N=Nc2ccc(O)c(/C=N\NC(=O)c3ccc(N)cc3)c2)cc1C	EBNA-1 inhibitor 37.6 | EBNA-1 inh conf inactive | ZTA counter trip inactive
COc1ccc(CC(=O)Nc2ccc3c(C)cc(=O)oc3c2)cc1OC	EBNA-1 inhibitor 40.1 | EBNA-1 inh conf inactive | ZTA counter trip inactive
Cn1c(C(=O)N2CCN(c3nc4ccccc4s3)CC2)cc2sccc21	EBNA-1 inhibitor 50.9 | EBNA-1 inh conf 30.8 | ZTA counter trip inactive
CC(=O)Nc1ccc(NC(=O)CSc2ccc(-c3cccs3)nn2)cc1	EBNA-1 inhibitor 41.4 | EBNA-1 inh conf 37.6 | ZTA counter trip inactive
COc1ccc(/C=C(\NC(=O)c2ccco2)C(=O)N2CCCCC2)cc1	none
CCOC(=O)c1c(-c2ccc(C)o2)csc1NC(=S)NC(=O)c1ccc(F)cc1	EBNA-1 inhibitor 28.2 | EBNA-1 inh conf inactive | ZTA counter trip inactive
COc1ccccc1NS(=O)(=O)c1ccc(C(=O)N2CC(C)OC(C)C2)cc1 (stereo unspecified)	none (no result: DNA FID counter, GPR7 antagonist, EBNA-1 inhibitor, HCV NS3 hel inh)
CC(=O)c1ccc(S(=O)(=O)N(C)CCCC(=O)N2CCN(c3ncccn3)CC2)cc1	none (no result: DNA FID counter, GPR7 antagonist, EBNA-1 inhibitor, HCV NS3 hel inh)
Cc1ccc(Cl)cc1NC(=O)c1cc(NC(=O)C2CCCCC2C(=O)O)ccc1N1CCOCC1 (stereo unspecified)	none
O=C(CNC(=O)c1ccc(-c2ccccc2)cc1)OCc1c(F)cccc1Cl	EBNA-1 inhibitor 43.9 | EBNA-1 inh conf 76.0 | ZTA counter trip inactive
NC(=O)c1ccccc1NC(=O)c1cccc(C(=O)Nc2ccccc2C(N)=O)n1	EBNA-1 inhibitor 34.8 (no result: DNA FID counter, GPR7 antagonist, HCV NS3 hel inh) | EBNA-1 inh conf 35.9 | ZTA counter trip inactive
CC(C)(C)CN1CCC(Oc2cccc(C(=O)N3CCC[C@H]3CO)c2)CC1	none
COc1ccccc1NS(=O)(=O)c1cc(NC(=O)CNC(=O)c2ccccc2)ccc1C	none
CCCCn1c(CN2C(=O)c3ccccc3C2=O)nc2ccccc2c1=O	EBNA-1 inhibitor 31.6 | EBNA-1 inh conf 31.2 | ZTA counter trip inactive
CCNC(=S)Nc1ccc(OCc2nc3ccccc3s2)cc1	none
O=C(NCc1ccc2c(c1)OCO2)C12CN(Cc3ccccc3)CC1C(c1cccc([N+](=O)[O-])c1)=NO2 (stereo unspecified)	EBNA-1 inhibitor 174.0 | EBNA-1 inh conf inactive | ZTA counter trip inactive
Cc1cccc(NC(=O)CSc2ccc(-c3cccs3)nn2)c1C	EBNA-1 inhibitor 28.8 | EBNA-1 inh conf inactive | ZTA counter trip inactive
Cc1ccc(-c2nc3ccccc3[nH]2)cc1NC(=O)c1sc2cc(Cl)ccc2c1Cl	EBNA-1 inhibitor 92.4 | EBNA-1 inh conf 82.8 | ZTA counter trip inactive
COc1ccc(C(=O)N2C(=O)c3ccc(N)cc3C2=O)cc1	EBNA-1 inhibitor 34.1 | EBNA-1 inh conf inactive | ZTA counter trip inactive
COc1ccccc1N1CCN(C(c2ccc(C)cc2)c2nnnn2C(C)C)CC1 (stereo unspecified)	none
CCN(CC)C(=O)Oc1ccc(Cl)c2cccnc12	none
Cc1ccc(-n2c(=O)c3ccc(C(=O)NCc4ccco4)cc3n(Cc3ccccc3C#N)c2=O)cc1	EBNA-1 inhibitor 49.6 | EBNA-1 inh conf inactive | ZTA counter trip inactive
O=C1CC(SC(=NCc2ccc3c(c2)OCO3)Nc2ccccc2)C(=O)N1c1ccccc1 (stereo unspecified)	EBNA-1 inhibitor 43.5 | EBNA-1 inh conf inactive | ZTA counter trip inactive
COC(=O)c1ccc(COc2ccccc2/C=N/NS(=O)(=O)c2ccc(C)cc2)cc1	EBNA-1 inhibitor 67.0 | EBNA-1 inh conf 29.2 | ZTA counter trip inactive
COc1cccc(NC(=O)c2ccc(N3C(=O)C4CC=CCC4C3=O)cc2)c1 (stereo unspecified)	none (no result: DNA FID counter, GPR7 antagonist, HCV NS3 hel inh)
COc1cccc(CN(C)C(=O)/C=C/c2ccc(S(=O)(=O)N3CCCCCC3)cc2)c1	none
O=C(Nc1ccc(S(=O)(=O)N2CCC(C(=O)NC3CCCCC3)CC2)cc1)c1ccco1	EBNA-1 inhibitor 38.0 | EBNA-1 inh conf 33.6 | ZTA counter trip inactive
O=C(Nc1ccc2c(c1)OCO2)C1CCN(c2ccc(S(=O)(=O)N3CCOCC3)cc2)CC1	EBNA-1 inhibitor 29.4 | EBNA-1 inh conf inactive | ZTA counter trip inactive
COc1ccc2c(c1)C(=O)N1[C@H]3c4cc(Br)ccc4OC[C@@H]3[C@H](c3ccccc3)[C@]1(C)C(=O)N2	none (no result: DNA FID counter, GPR7 antagonist, HCV NS3 hel inh)
O=C(O)c1cccc(Nc2ccnc(Nc3cccc(C(=O)O)c3)n2)c1	none
Cc1ccc2c(CC(=O)NNC(=O)c3ccccc3O)coc2c1	none (no result: DNA FID counter, GPR7 antagonist, HCV NS3 hel inh)
CN(C)S(=O)(=O)c1cccc(NC(=O)c2cccc(S(=O)(=O)N3CCc4ccccc43)c2)c1	none (no result: DNA FID counter, GPR7 antagonist, EBNA-1 inhibitor, HCV NS3 hel inh)
O=S(=O)(Nc1nc(-c2ccccc2)cs1)c1cc(Cl)ccc1Cl	EBNA-1 inhibitor 30.8 | EBNA-1 inh conf inactive | ZTA counter trip inactive
Cc1cccnc1CNC(=O)C1CCC(=O)N(CCc2cccc(F)c2)C1 (stereo unspecified)	none
COc1cc(C(=O)Nc2cccc(-c3nc4cc(C)ccc4o3)c2C)cc(OC)c1OC	EBNA-1 inhibitor 37.3 | EBNA-1 inh conf inactive | ZTA counter trip inactive
Cc1ccc2c(c1)nnn2C1CCN(S(=O)(=O)c2ccc(C(=O)NC3CCCC3)cc2)CC1	EBNA-1 inhibitor 34.9 | EBNA-1 inh conf 35.6 | ZTA counter trip inactive
CCCOC(=O)c1cccc(NC(=O)COc2ccc([N+](=O)[O-])cc2)c1	EBNA-1 inhibitor 109.0 | EBNA-1 inh conf inactive | ZTA counter trip inactive
Cn1c(N)c(C(=O)COC(=O)CSc2cccc3cccc(Cl)c23)c(=O)n(C)c1=O	EBNA-1 inhibitor 32.2 | EBNA-1 inh conf 46.1 | ZTA counter trip inactive
CCC(C)c1ccc(NC(=O)C2=CC=CN3CCS(=O)(=O)N=C23)cc1 (stereo unspecified)	none (no result: DNA FID counter, GPR7 antagonist, EBNA-1 inhibitor, HCV NS3 hel inh)
CCCN(CCC)CCCNC(=O)c1ccc(CS(=O)(=O)c2c(Cl)cccc2Cl)o1	none

Source: PubChem BioAssay (The Scripps Research Institute Molecular Screening Center)
